LYPLA2 counter – blocks human lysophospholipase 2, a PME1 counter-screen; recombinant LYPLA2, FP-Rh probe fluorescence polarization; inhibition, % at 5.9 µM; hit rate 0.38% among 320,000;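 active = inhibition above the screen-wide mean plus 3 SD, limit set per campaign, cut at about 26% in these data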;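 also: 0% = LYPLA2 with DMSO and 100% = wells lacking LYPLA2 enzyme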
LYPLA1 counter – LYPLA1 (human) inhibition in PME1 counter-screen | recombinant LYPLA1, FP-Rh probe fluorescence polarization | inhibition, % at 5.9 µM | hit rate 0.16% among 320,000;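 active = inhibition above the mean of all tested compounds plus 3 SD, set per campaign, cut at about 14% in these data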;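 also: inhibitors block serine hydrolase probe labeling of LYPLA1 so polarization falls; 0% = enzyme with DMSO and 100% = wells lacking LYPLA1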
proCasp7 act – activates human procaspase-7, counter-screen for procaspase-3 activators | P55210 | recombinant procaspase-7, Ac-DEVD-pNA absorbance 405 nm; D23A/D198A/D206A triple mutant, cannot self-cleave; scale: DMSO 0, 5 µM enzyme 100 | activation, % at 8.5 µM | hit rate 0.093% among 330,000;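 active = percent activation above the screen-wide mean plus 3 SD, cut at about 25% in these data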
Target sequence (P55210 whole entry D23A/D198A/D206A): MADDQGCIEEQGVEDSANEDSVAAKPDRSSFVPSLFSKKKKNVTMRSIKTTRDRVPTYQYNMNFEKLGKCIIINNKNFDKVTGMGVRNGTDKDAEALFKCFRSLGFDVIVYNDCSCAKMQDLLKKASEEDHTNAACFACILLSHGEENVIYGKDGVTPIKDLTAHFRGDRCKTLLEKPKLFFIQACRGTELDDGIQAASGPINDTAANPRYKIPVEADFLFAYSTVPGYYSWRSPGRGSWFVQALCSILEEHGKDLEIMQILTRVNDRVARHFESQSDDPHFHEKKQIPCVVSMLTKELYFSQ
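Assay system – Uncleavable procaspase-7 mutant enzyme · Quantity – 2 µM procaspase-7 mutant as dispensed · Times – 1 h preincubation, 2 h reaction · Dosing – single nominal 8.5 µM compound dose, 0.8% DMSO final · Buffer or medium – Zinc-free 50 mM HEPES buffer, pH 7.4, with NaCl and Triton X-100 · Detection – Epi-absorbance of released pNA at 405 nm, two timepoints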
procasp3 activ – activators of human procaspase-3; P42574; recombinant procaspase-3 D3A, Ac-DEVD-pNA absorbance 405 nm; activation, % at 8.5 µM; hit rate 0.11% among 330,000; AID 463141;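 active = activation above the mean of all tested compounds plus 3 SD, cut at about 21% in these data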;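 also: 0% = DMSO alone and 100% = DMSO wells spiked with extra 5 µM PC-3 D3A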
Target sequence (P42574 whole entry D9A/D28A/D175A): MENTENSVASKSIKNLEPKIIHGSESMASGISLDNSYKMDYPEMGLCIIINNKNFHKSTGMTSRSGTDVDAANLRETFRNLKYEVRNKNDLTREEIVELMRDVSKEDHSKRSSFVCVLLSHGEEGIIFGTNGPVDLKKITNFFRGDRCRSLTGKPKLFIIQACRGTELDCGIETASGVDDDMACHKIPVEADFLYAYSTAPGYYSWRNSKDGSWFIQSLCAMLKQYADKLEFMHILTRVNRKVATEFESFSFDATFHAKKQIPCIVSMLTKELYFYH
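Technique: 405 nm absorbance of p-nitroaniline, reads at 0 and 120 min; Test system: Procaspase-3 D3A mutant; Incubation: 1 h enzyme-compound preincubation, then 2 h substrate reaction, 25 °C; Repeats: singlicate, each compound tested once; Benchmarks: low control DMSO wells, high control DMSO plus 5 µM PC-3 D3A.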
PREPL inh – inhibits the human prolyl oligopeptidase-like enzyme | Q4J6C6 | inhibition, % at 5.96 µM | recombinant PREPL, fluorescence polarization activity-based probe | AID 2751 | hit rate 0.68% among 320,000;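 also: 0% = enzyme with DMSO and 100% = wells lacking enzyme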
PREPL inh cf – confirmation of human PREPL enzyme inhibitors. hit rate 67% among 2,000. recombinant PREPL, fluorescence polarization activity probe. inhibition, % at 5.96 µM. shares compounds with PREPL inh;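 also: 0% = protein with DMSO and 100% = wells lacking protein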
* hit, by the source's call; / = no result given. An excerpt weighted towards active compounds, which were near 1% of everything screened. Rule as the data show it, unless noted: active = inhibition above about 43%; inactive = the rest.

SMILES	LYPLA2 counter	LYPLA1 counter	proCasp7 act	procasp3 activ	PREPL inh	PREPL inh cf
C#CCOCCOCCOCCNc1nc(N2CCN(C(=O)CCCCCCCCCCNC(=O)[C@@H](CCSC)n3cc(CCO)nn3)CC2)nc(N2CCN(C(=O)CCCCCCCCCCNC(=O)[C@H](CO)n3cc(CCCCCN)nn3)CC2)n1	13.7	-0.2	-8.7	-5.0	48.2*	49.0*
O=C(COc1cccc(Br)c1)Nc1ccc(N2CCOCC2)cc1N1CCOCC1	10.8	5.3	0.5	-0.8	45.8*	36.7
N#CCC(=O)Nc1ccccc1C(=O)O	-2.8	-1.6	3.6	10.8	-2.5	/
O=C(COc1coc(CN2CCc3ccccc32)cc1=O)N1CCCCC1	4.7	1.1	-16.2	1.5	44.5*	35.0
C#CCOCCOCCOCCNc1nc(N2CCN(C(=O)[C@H](Cc3ccc(O)cc3)n3cc([C@@H](N)CC(C)C)nn3)CC2)nc(N2CCN(C(=O)[C@H](Cc3cc4ccccc4[nH]3)n3cc([C@@H](N)CC(C)C)nn3)CC2)n1	-5.8	-5.1	0.4	2.7	53.3*	50.5*
CNC(=O)c1ccc(-c2sc3nc(N4CCOCC4)c4c(c3c2N)CCCC4)o1	9.8	0.2	1.7	11.5	47.5*	31.8
CC(C)[C@H](CN1CCC[C@H]1CN1C(N)=NC[C@H]1C(C)C)N1C[C@@H](Cc2ccccc2)N(CCCC2CCCC2)C1=N	/	/	3.2	3.1	60.7*	58.7*
CCCCc1nnc(NC(=O)CN(C)S(=O)(=O)c2ccc(C)cc2)s1	2.4	-3.6	4.0	5.3	-2.7	/
N=c1n(CCN2CCCCC2)c2ccccc2n1CC(O)c1cccc(Br)c1 (stereo not given)	0.7	2.8	1.8	-5.7	41.0	/
O=C(C1=C[C@H](c2ccc(C(F)(F)F)cc2)C[C@H](OCCCCO)O1)N1CCN(Cc2ccccc2)CC1	3.0	-1.2	-4.3	3.0	21.3	/
COc1cc(/C=N/NC(=O)c2sc3ccccc3c2Cl)ccc1OC(=O)c1ccc([N+](=O)[O-])cc1	2.4	1.1	7.8	12.3	1.4	/
O=c1/c(=C/c2ccccn2)sc2nc3ccccc3n12	5.9	3.7	-10.8	-7.7	-1.2	/
CC(=O)Nc1ccc(NC(=O)C23CC4CC(C2)CC(n2cnc(Br)n2)(C4)C3)cc1	-5.9	-4.3	20.0	7.6	0.7	/
CCC(CO)Oc1cc(NCc2cccc(Cl)c2)c2ncn(C(C)C)c2c1 (stereo not given)	/	/	2.9	2.3	57.1*	38.3
COc1ccc(Nc2nc(-c3sc(N)nc3C)cs2)cc1	-4.2	-6.3	-20.6	-11.3	49.9*	25.8
C#Cc1ccc([C@H]2C=C(C(=O)N3CCN(Cc4ccccc4)CC3)O[C@@H](OCc3ccc(CO)cc3)C2)cc1	-1.9	-3.2	-4.8	4.4	27.5	/
CCO[C@H]1OC(C(=O)N2CCN(Cc3ccc4c(c3)OCO4)CC2)=C[C@@H](c2ccc(Br)cc2)[C@@H]1CCCO	7.6	3.3	-4.9	4.0	47.2*	44.2*
COc1cc(NC(=S)NC(=O)CC(C)C)ccc1NC(=O)c1cc2ccccc2o1	-0.8	2.4	3.8	-4.1	3.8	/
OCCN(CCO)c1ccc2ccccc2c1	6.6	0.7	0.8	2.8	34.9	/
Cc1cc(NCc2ccccn2)n2ncc(-c3ccc(Cl)cc3)c2n1	-0.6	-1.1	7.1	6.2	48.5*	35.7
COc1ccc2ccc(OCC(=O)Nc3cc(C)on3)cc2c1	-3.1	-2.6	-1.6	0.1	-0.8	/
COc1ccc(C2CC(c3cccc(Cl)c3)=NN2c2ccc(S(N)(=O)=O)cc2)cc1 (stereo not given)	/	/	-4.3	15.3	/	/
Cc1ccc(C(=O)Cc2nc3ccccc3[nH]2)cc1	6.0	-7.0	12.8	-4.8	7.7	/
O=C(OCn1ncc(Cl)c(Cl)c1=O)c1ccccc1Cl	7.7	-7.3	-3.9	-3.1	18.4	/
O=C(NC1CCCCC1)C(c1ccccc1)N(Cc1ccc2c(c1)OCO2)C(=O)c1cnsn1 (stereo not given)	5.6	1.2	-1.6	-0.7	45.7*	33.0
SMILES	LYPLA2 counter	LYPLA1 counter	proCasp7 act	procasp3 activ	PREPL inh	PREPL inh cf
O=c1c2ccccc2sc2ccc(NCCCN3CCOCC3)cc12	1.4	3.8	-8.0	-4.0	44.8*	35.3
Cc1ccccc1OCCC(=O)Nc1ccc(N2CCOCC2)cc1N1CCOCC1	2.6	5.2	3.6	11.0	43.3*	43.0
O=C(C1=C[C@@H](c2ccc(C(F)(F)F)cc2)C[C@@H](OCc2ccc(CO)cc2)O1)N1CCN(Cc2ccc3c(c2)OCO3)CC1	0.5	-1.9	-10.6	0.7	64.3*	58.2*
CCc1ccc(CNc2ccc3c(c2)ncn3C(C)(C)C)cc1	-2.2	-1.3	-4.9	-0.3	47.5*	50.3*
CN(C)c1ccc(NC(=O)c2cc3c(=O)n4ccccc4nc3n2C)cc1	-1.5	2.7	-2.8	-3.3	43.5*	17.1
N#Cc1ccc(OCC(=O)NCCN2CCOCC2)cc1	-1.6	2.4	-4.2	1.1	22.0	/
Cc1ccc(NC(=O)C2C3C=CC4(O3)C2C(=O)N(CCCN2CCOCC2)C4C(=O)NC2CCCCC2)cc1Cl (stereo not given)	-6.1	-4.0	12.3	0.6	24.7	/
Cc1cc(NCc2ccccn2)n2ncc(-c3ccccc3)c2n1	0.3	0.1	1.5	-7.1	16.7	/
COc1ccc(OC)c(N=Cc2c(O)c3ccccc3oc2=O)c1	1.2	-1.0	9.2	13.9	-1.8	/
COc1ccc(Nc2nc(N)nc(CN3CCc4ccccc4C3)n2)cc1	0.4	1.9	0.9	-5.0	43.4*	33.2
O=S(=O)(c1ccc(Cl)cc1)n1ccc2cccnc21	2.1	3.0	6.7	-0.7	-1.3	/
CCOc1cc(/C=C2/C(=O)ON=C2C)ccc1OCc1ccccc1F	-3.7	-0.1	-1.4	4.6	13.9	/
CC(=O)c1ccc(-c2ccc(/C=C(/Sc3n[nH]c(C)n3)C(=O)O)o2)cc1	4.1	9.1	-9.1	-3.2	11.8	/
CC(=O)Oc1cc2cccc(OC(C)=O)c(=O)c2c(OC(C)=O)c1OC(C)=O	-0.8	-3.8	-32.7	-24.6	63.0*	34.9
N#C/C(=C(/O)CSc1nnc(Cc2cccs2)n1C1CCCCC1)c1nc2ccccc2[nH]1	-1.4	-4.4	-1.9	4.9	43.4*	34.7
CCN(CC)CCn1c2ccc(F)cc2c2nc(C)sc21	-3.5	-1.5	12.4	-2.2	-2.3	/
CN(C)c1ccc(CN(C(=O)/C=C/c2ccccc2Cl)C2CCS(=O)(=O)C2)cc1 (stereo not given)	-0.7	-4.7	-5.3	-11.4	49.9*	48.5*
Nc1ccc(S(=O)(=O)c2ccc(N)c(N)c2)cc1	-2.6	3.2	3.0	-15.0	7.0	/
Oc1cccc(Nc2nc(O)c(/C=C3\C=Nc4ccccc43)s2)c1	-21.3	-18.7	-6.0	-12.2	53.4*	52.0*
Oc1cc(Nc2ccncc2)cc2cccnc12	/	/	-1.8	-6.3	46.5*	51.0*
CCOc1cc(/C=C2/C(=N)N3C(=NC2=O)SN=C3S(=O)(=O)C(C)C)ccc1OC(=O)c1ccco1	-5.2	-5.4	1.5	2.9	36.4	/
Cc1nnc(N/N=C/c2cccc(OCc3ccc(Cl)c(Cl)c3)c2)n1N	8.8	2.7	1.7	-14.7	73.2*	64.7*
COc1cc(/C=C2\C(=O)N(c3ccc(S(N)(=O)=O)cc3)N=C2C)ccc1OC(=O)c1ccco1	1.1	3.7	8.9	4.1	53.9*	83.0*
CN1CCN(C(=O)C2=C[C@@H](c3ccccc3)C[C@@H](OCc3ccc(CO)cc3)O2)CC1	-2.2	-1.6	1.2	4.8	45.7*	49.3*
